Test results as given in ChEMBL document CHEMBL1154201, “2-Aminobenzimidazoles as potent Aurora kinase inhibitors” (Bioorg Med Chem Lett, 2009).
Values after ≈ are worked out from the molar mass of the structure shown. Active and inactive are the calls of the source. The rule behind the calls is not given here.

Key:
[1] = test system: HCT-116; test: Cell cycle arrest in human HCT116 cells assessed as accumulation of 4N DNA by FACS analysis; assay type: functional, cell-based
Summary of the method: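 HCT116 cells exposed to 16, 63, 250 and 1000 nM of compound, then cell-cycle profile read by FACS. EC50 is reported as the concentration range at which ≥50% of cells have 4 N or higher DNA content.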

[2] = Aqueous solubility at pH 4; assay type: physicochemical
Summary of the method: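 Kinetic solubility at pH 4.0, reported as a range from low to high solubility; values of 1000 µM or higher are reported as >1000 µM.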

[3] = biological target: T1, Aurora kinase A (Homo sapiens, UniProt O14965); test: Inhibition of Aurora A after 60 mins
T1 sequence (O14965 whole entry): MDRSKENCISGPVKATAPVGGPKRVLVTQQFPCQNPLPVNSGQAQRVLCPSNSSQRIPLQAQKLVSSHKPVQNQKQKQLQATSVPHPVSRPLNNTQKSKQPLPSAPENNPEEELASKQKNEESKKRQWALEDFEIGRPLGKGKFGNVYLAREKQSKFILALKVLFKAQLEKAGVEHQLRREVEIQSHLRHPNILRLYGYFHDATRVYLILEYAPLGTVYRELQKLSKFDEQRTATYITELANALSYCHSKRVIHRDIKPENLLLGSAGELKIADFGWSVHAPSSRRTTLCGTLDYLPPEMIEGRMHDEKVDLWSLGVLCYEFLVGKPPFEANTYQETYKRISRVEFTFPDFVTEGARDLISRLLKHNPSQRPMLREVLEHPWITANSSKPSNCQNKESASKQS

[4] = test system: HCT-116; test: Antiproliferative activity against human HCT116 cells by BrdU incorporation assay; assay type: functional, cell-based
Summary of the method: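 HCT116 proliferation measured as BrdU incorporation; EC50 reported.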

[5] = biological target: Aurora kinase B (Homo sapiens, UniProt Q96GD4); test: Inhibition of Aurora B after 60 mins
Sequence of Aurora kinase B (Q96GD4 whole entry): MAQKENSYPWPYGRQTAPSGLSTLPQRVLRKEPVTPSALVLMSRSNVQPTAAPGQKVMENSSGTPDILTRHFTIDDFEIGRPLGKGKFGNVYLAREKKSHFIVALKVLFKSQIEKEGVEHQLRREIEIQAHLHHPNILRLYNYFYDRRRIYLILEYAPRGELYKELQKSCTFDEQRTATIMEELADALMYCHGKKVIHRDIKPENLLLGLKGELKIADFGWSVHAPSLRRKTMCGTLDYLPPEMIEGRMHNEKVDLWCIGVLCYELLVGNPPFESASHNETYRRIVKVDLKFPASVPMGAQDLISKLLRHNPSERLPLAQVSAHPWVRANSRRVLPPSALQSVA

[6] = Clearance in mouse at 5 mg/kg, iv; assay type: ADME, organism-based; design: dose 5 mg/kg, route intravenous; conditions: in vivo
[7] = Half life in mouse at 5 mg/kg, iv; assay type: ADME, organism-based; design: dose 5 mg/kg, route intravenous; conditions: in vivo
[8] = test system: HCT-116; test: Cell cycle arrest in human HCT116 cells assessed as accumulation of cells at G2 phase; assay type: functional, cell-based

Row | Structure (SMILES) | EC50 [1] [nM] | solubility [2] [µM] | IC50 [3] [nM] | EC50 [4] [nM] | IC50 [5] [nM] | clearance [6] [mL/min/kg] | half-life [7] [h] | Activity [8]
1 | O=C(Nc1cccc(C(F)(F)F)c1)Nc1ncc(CCNc2ncnc3ccsc23)s1 | < 16 | 50 (≈ 23.2 µg/mL) |  |  |  |  |  | 
2 | Fc1cc(CCNc2ncnc3ccsc23)ccc1Nc1nc2cc(C(F)(F)F)ccc2[nH]1 | 63 | 750 (≈ 354 µg/mL) | 64 | 80 | 21 |  |  | 
3 | c1ccc2oc(Nc3ccc(CCNc4ncnc5ccsc45)cc3)nc2c1 |  | 200 (≈ 77.5 µg/mL) |  | 400 | 120 |  |  | 
4 | c1ccc2[nH]c(Nc3ccc(CCNc4ncnc5ccsc45)cc3)nc2c1 |  | > 1000 | 28 | 41 | 10 |  |  | 
5 | FC(F)(F)c1cccc(Nc2nc3ccc(CCNc4ncnc5ccsc45)cc3[nH]2)c1 |  |  |  |  | 1400 |  |  | 
6 | FC(F)(F)c1ccc2nc(Nc3ncc(CCNc4ncnc5ccsc45)s3)[nH]c2c1 |  | 100 (≈ 46.1 µg/mL) | 490 | 1900 | 620 |  |  | 
7 | c1cnc2nc(Nc3ccc(CCNc4ncnc5ccsc45)cc3)[nH]c2c1 |  | > 1000 |  | 270 | 83 |  |  | 
8 | Clc1cnc2nc(Nc3ccc(CCNc4ncnc5ccsc45)cc3)[nH]c2c1 | 16 | 100 (≈ 42.2 µg/mL) | 20 | 17 | 10 |  |  | 
9 | Cn1c(Nc2ccc(CCNc3ncnc4ccsc34)cc2)nc2ccccc21 |  | > 1000 |  |  | 280 |  |  | 
10 | FC(F)(F)c1ccc2nc(Nc3ccc(CCNc4ncnc5ccsc45)nc3)[nH]c2c1 | 63 | 400 (≈ 182 µg/mL) |  | 161 | 63 |  |  | 
11 | c1ccc2[nH]c(Nc3ccc(CNc4ncnc5ccsc45)cc3)nc2c1 |  |  |  |  | > 10000 |  |  | 
12 | c1cc2nc(Nc3ccc(CCNc4ncnc5ccsc45)cc3)[nH]c2cn1 |  | > 1000 |  |  | 140 |  |  | 
13 | c1ccc2[nH]c(Nc3ncc(CCNc4ncnc5ccsc45)s3)nc2c1 |  | 400 (≈ 157 µg/mL) | 1400 |  | 420 |  |  | 
14 | c1cc(CCNc2ncnc3ccsc23)cc(Nc2nc3ccccc3[nH]2)c1 |  |  |  |  | 1400 |  |  | 
15 | c1ccc(-c2c[nH]c(Nc3ccc(CCNc4ncnc5ccsc45)cc3)n2)cc1 |  | > 1000 |  |  | > 10000 |  |  | 
16 | O=C(Nc1ccccc1)Nc1ncc(CCNc2ncnc3ccsc23)s1 | 16 | 100 (≈ 39.7 µg/mL) |  |  |  |  |  | 
17 | c1ccc2sc(Nc3ccc(CCNc4ncnc5ccsc45)cc3)nc2c1 |  | 100 (≈ 40.4 µg/mL) |  |  | 2500 |  |  | 
18 | CS(=O)(=O)O.O=C(Nc1cccc(Cl)c1)Nc1ncc(CCNc2ncnc3ccsc23)s1 [SNS-314 MESYLATE] | < 16 | 50 |  |  |  | 48 | 1.4 | 
19 | Clc1ccc2[nH]c(Nc3ccc(CCNc4ncnc5ccsc45)cc3)nc2c1 | 16 | > 1000 | 28 | 9 | 8 | 39 | 0.45 | Active
20 | FC(F)(F)c1cnc2nc(Nc3ccc(CCNc4ncnc5ccsc45)cc3)[nH]c2c1 | < 16 | 100 (≈ 45.5 µg/mL) | 17 | < 1 | 5 |  | 1.5 | 
21 | FC(F)(F)c1ccc2[nH]c(Nc3ccc(CCNc4ncnc5ccsc45)cc3)nc2c1 | 16 | 750 (≈ 341 µg/mL) | 40 | 5 | 6 | 85 | 0.61 | Active
22 | c1cc(CNc2ncnc3ccsc23)cc(Nc2nc3ccccc3[nH]2)c1 |  |  |  | 8500 | 580 |  |  | 
23 | Cc1nc(Nc2ccc(CCNc3ncnc4ccsc34)cc2)[nH]c1C |  | > 1000 |  |  | 5600 |  |  | 
24 | FC(F)(F)c1ccc2[nH]c(Nc3ccc(CCNc4ncnc5ccsc45)cn3)nc2c1 |  | > 1000 |  |  | 600 |  |  | 
